Assay results taken from ChEMBL document CHEMBL4699454, “Mechanistic insights into the activation of ester prodrugs of 666-15” (Bioorg Med Chem Lett, 2020).

Tests used:
[1] = tested on: MDA-MB-231; test: Antiproliferative activity against human MDA-MB-231 cells assessed as inhibition of cell growth incubated for 72 hrs by MTT assay; type: functional
In short: (§1)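 MTT viability read-out after 72 h exposure of TNBC cells to increasing compound concentrations. GI50 = concentration giving 50% growth inhibition; mean ± SD from at least two independent experiments run in duplicate. Stocks of the ester prodrugs prepared in DMF, parent compound stocks in DMSO.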

[2] = Stability of the compound in DMSO; type: physicochemical
[3] = Ratio of GI50 for human MDA-MB-231 cells to GI50 for human MDA-MB-468 cells assessed as cell growth inhibition measured after 72 hrs by MTT assay; type: functional
[4] = Inhibition of CREB (unknown origin) expressed in HEK293T cells transfected with pCRE-RLuc assessed as inhibition of forskolin-induced CREB transcription activity by luciferase reporter gene assay; type: cell-based; settings: Homo sapiens, HEK-293T
In short: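 HEK293T cells transiently transfected with pCRE-RLuc (Renilla luciferase under CREB control), treated with graded compound concentrations, then stimulated with forskolin to raise CREB phosphorylation; luciferase signal read. IC50 = concentration halving reporter transcription; mean ± SD of at least two experiments in triplicate. Prodrug stocks in DMF, parent in DMSO.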

[5] = tested on: MDA-MB-468; test: Antiproliferative activity against human MDA-MB-468 cells assessed as inhibition of cell growth incubated for 72 hrs by MTT assay; type: functional; in short: as §1
[6] = Aqueous solubility of the compound in distilled de-ionized water; type: physicochemical
[7] = Stability of the compound in DMEM at 200 uM incubated for 5 to 30 mins in presence of 10% FBS by HPLC analysis; settings: time min 5-30
In short: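 Compound at 200 μM incubated in DMEM with 10% FBS at 37 °C; aliquots withdrawn at various time points and analysed by HPLC, peaks assigned by comparison with authentic reference samples.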

Row | GI50 [1] | Stabilty [2] | IC50 [4] | GI50 [5] | solubility [6] | SMILES | Ratio IC50 [3] | Stability [7]
1 | 540 nM | Unstable | 260 nM | 45 nM |  | NCCCOc1cc2ccccc2cc1C(=O)Oc1cc(Cl)ccc1NC(=O)c1cc2ccccc2cc1OCCN | 10 | 
2 | 670 nM | Unstable | 250 nM | 32 nM | > 100 mg/mL | Cl.Cl.NCCCOc1cc2ccccc2cc1C(=O)Nc1ccc(Cl)cc1OC(=O)c1cc2ccccc2cc1OCCN | 10 | Unstable
3 |  |  |  |  | < 0.5 mg/mL | Cl.NCCCOc1cc2ccccc2cc1C(=O)NCCOc1cc2ccccc2cc1C(=O)Nc1ccc(Cl)cc1O |  | 
